{"source": "paper PMC3741069", "about": "(Biochemistry, 2013)", "test_in_all_cases": "spectral perturbation titration", "assay_type_in_all_cases": "binding", "key": {"nitrate reductase (NarB) [1]": {"target": "T1, nitrate reductase (NarB) (Synechococcus elongatus, UniProt P39458)", "T1 sequence (P39458 15-729)": "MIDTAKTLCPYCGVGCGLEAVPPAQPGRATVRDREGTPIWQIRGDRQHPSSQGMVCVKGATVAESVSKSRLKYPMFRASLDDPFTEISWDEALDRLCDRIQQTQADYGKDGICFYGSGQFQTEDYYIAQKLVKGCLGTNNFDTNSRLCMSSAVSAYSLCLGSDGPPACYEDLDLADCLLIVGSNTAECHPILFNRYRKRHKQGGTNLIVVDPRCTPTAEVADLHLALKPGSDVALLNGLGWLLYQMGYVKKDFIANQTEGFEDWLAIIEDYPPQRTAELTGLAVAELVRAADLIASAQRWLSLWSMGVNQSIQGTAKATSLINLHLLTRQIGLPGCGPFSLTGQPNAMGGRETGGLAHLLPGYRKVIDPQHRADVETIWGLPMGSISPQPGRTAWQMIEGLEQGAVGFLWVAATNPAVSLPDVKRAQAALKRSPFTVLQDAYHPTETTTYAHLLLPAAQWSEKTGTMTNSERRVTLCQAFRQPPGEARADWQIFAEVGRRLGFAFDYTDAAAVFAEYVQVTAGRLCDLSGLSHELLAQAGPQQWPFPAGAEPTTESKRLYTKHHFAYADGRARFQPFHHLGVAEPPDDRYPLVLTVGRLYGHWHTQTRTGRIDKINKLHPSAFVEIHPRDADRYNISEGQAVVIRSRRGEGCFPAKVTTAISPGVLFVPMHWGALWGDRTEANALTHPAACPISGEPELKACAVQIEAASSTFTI", "procedure,_shortened": "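Recombinant wild-type Synechococcus sp. PCC 7942 NarB had its first 14 residues deleted and a C-terminal His6 tag. It was expressed in E. coli DH5a with 100 μM molybdate and purified by Co affinity, DEAE and gel filtration. Oxidized enzyme was titrated with ferredoxin (read at 420 minus 600 nm) or nitrate (read at 400 minus 470 nm; change at saturating nitrate taken as 100% complex). Kd came from a single binding isotherm fit.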"}, "nitrate reductase (NarB) [2]": {"target": "T2, nitrate reductase (NarB) (Synechococcus elongatus, UniProt P39458, R84Q)", "T2 sequence (P39458 15-729 R84Q)": "T1 sequence (P39458 15-729) with R70Q", "procedure,_shortened": "(§1)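 Single-residue NarB variants were made by site-directed mutagenesis and expressed and purified as for wild type (His6, Co affinity, DEAE, gel filtration). Complex formation with ferredoxin or nitrate was followed by difference absorbance at variant-specific wavelength pairs chosen for signal:noise. The change at saturating nitrate was taken as 100% complex. Kd came from fitting perturbation magnitude against ligand concentration to a single binding isotherm.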"}, "nitrate reductase (NarB) [3]": {"target": "T3, nitrate reductase (NarB) (Synechococcus elongatus, UniProt P39458, R160Q)", "T3 sequence (P39458 15-729 R160Q)": "T1 sequence (P39458 15-729) with R146Q", "procedure,_shortened": "as §1"}}, "note": "Changes are numbered by the printed parent chain."}
{"smiles": "O=[N+]([O-])O", "note": "[nitrate]", "values": [{"measurement": "Kd", "setting": "nitrate reductase (NarB) [1]", "value": "1 ± 0.3", "unit": "µM"}, {"measurement": "Kd", "setting": "nitrate reductase (NarB) [2]", "value": "5.5 ± 2.2", "unit": "µM"}, {"measurement": "Kd", "setting": "nitrate reductase (NarB) [3]", "value": "1.5 ± 0.4", "unit": "µM"}]}
